NS3 helicase inh: inhibitors of HCV NS3 helicase, primary screen, biochemical, Cy5 molecular beacon fluorescence | Hepatitis C virus NS3 helicase | NS3 helicase DNA unwinding | inhibition, % at 10.9 µM | hit rate 0.56% among 290,000;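 active = inhibition above the mean of all tested compounds plus 3 SD, set per campaign, cut at about 35% in these data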
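Assay system: hepatitis C virus NS3 helicase domain fragment enzyme. Also added: annealed dual-labelled DNA beacon duplex, ATP-started. Timing: 1 h reaction at 25 °C, ATP-initiated. Technique: Cy5 fluorescence at 0 and 60 min, beacon hairpin quenching. Evaluation: % inhibition of unwinding. Replication: one well per compound.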
ZTA counter: ZTA (EBV) inhibition in EBNA-1 counter-screen | hit rate 0.15% among 320,000 | P03206 | inhibition, % at 11 µM | ZTA-DNA binding, fluorescence polarization | AID 2234; in the data active = inhibition above about 33%
Target sequence (P03206 whole entry, looked up): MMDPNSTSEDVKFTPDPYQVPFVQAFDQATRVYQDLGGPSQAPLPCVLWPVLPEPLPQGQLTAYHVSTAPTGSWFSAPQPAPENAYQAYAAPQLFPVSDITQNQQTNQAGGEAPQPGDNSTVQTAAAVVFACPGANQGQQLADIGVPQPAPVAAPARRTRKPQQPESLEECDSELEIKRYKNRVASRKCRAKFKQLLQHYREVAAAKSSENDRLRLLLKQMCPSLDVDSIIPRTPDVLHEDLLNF
core dimer inh: inhibitors of HCV core protein dimerization, primary screen, biochemical, TR-FRET, high-throughput; AID 1899, 2009; hit rate 0.33% among 300,000; inhibition, % at 5 µM; TR-FRET GST/Flag-core106 dimerization, 1536-well;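 active = inhibition above the mean of all tested compounds plus 3 SD, set per screening campaign, cut at about 45% in these data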
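System – GST-tagged and Flag-tagged HCV core protein residues 1-106 · Repeats – one well for each compound · Technique – TR-FRET 671 and 617 nm emission · Doses – one concentration, 5 µM, in 0.5% DMSO · Times – 4 h, 22.5 °C incubation · Also added – Eu donor and XL665 acceptor anti-tag antibodies · Measure – percent inhibition of core106 dimerization signal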
UBC9 SUMO inh: inhibitors of in vitro SUMOylation cascade, primary screen, biochemical, HTRF, uHTS; SUMO-conjugating enzyme UBC9 (Homo sapiens), P63279; HTRF SUMOylation assay, SAE1/SAE2 + UBC9; inhibition, % at 35 µM; hit rate 0.36% among 290,000; in the data active = inhibition above about 50%, passing the limit was not always enough
Target sequence (P63279 whole entry, looked up): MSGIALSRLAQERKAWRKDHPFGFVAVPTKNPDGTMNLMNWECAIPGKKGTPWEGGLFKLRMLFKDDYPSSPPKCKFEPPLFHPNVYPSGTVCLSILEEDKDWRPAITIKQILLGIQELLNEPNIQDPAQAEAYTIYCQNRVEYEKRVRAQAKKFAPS
EBNA-1 inhibitor: EBNA-1 DNA-binding inhibitors, primary screen, biochemical, fluorescence polarization; AID 1950, 2009; inhibition, % at 14.8 µM; hit rate 0.34% among 300,000; in the data active = inhibition above about 28%
Of the large screens only hits and unclear results are named; the others gave an inactive call. Sampled rows, rich in hits. Any-hit rate of the full collection: about 1.4%.

CCn1c(CSc2nnc(-c3ccncc3)n2C)nc2cc(C(=O)O)ccc21	ZTA counter 43, EBNA-1 inhibitor 30
O=C(CCCc1nc(-c2ccc(Cl)cc2)no1)NC1CCCCC1	none
CS(=O)(=O)NCCOc1ccc(S(=O)(=O)NCCOc2ccccc2)cc1	none
Cc1c(C(=O)OCC(=O)N(C)c2ccccc2)oc2ccccc12	none
O=C(NCc1ccccc1Cl)C1CCC(CNc2nc(=S)[nH]c3ccccc23)CC1 (stereo not drawn)	none
COc1ccccc1C(=O)NC(CCSC)C(=O)OCC(=O)N1CCCC1=O (stereo not drawn)	none (no result: NS3 helicase inh, core dimer inh, UBC9 SUMO inh, EBNA-1 inhibitor)
COc1ccc(OC)c2nc(-c3ccc4c(c3)OCO4)ccc12	none
O=C(Cc1cccs1)Nc1nnc(Cc2ccccc2)s1	core dimer inh 83
O=c1c(-c2c(O)cc(O)c3c(=O)cc(-c4ccc(O)cc4)oc23)c(-c2ccc(O)cc2)oc2cc(O)cc(O)c12	UBC9 SUMO inh 51.8 (no result: NS3 helicase inh)
O=[N+]([O-])c1ccccc1/C=C/C=N/n1c(-c2ccccc2)n[nH]c1=S	none
COc1ccc2c(c1)Cc1sc(NC(=O)c3cccnc3)nc1-2	UBC9 SUMO inh 90
Cc1nc2ccc(NC(=O)c3ccc(Cl)c(NC(=O)c4cccs4)c3)cc2s1	core dimer inh 48.4
COc1ccc(C2C(C(=O)c3ccc(C)o3)=C(O)C(=O)N2Cc2ccco2)cc1OC (stereo not drawn)	none
O=C(O)CN1C(=O)/C(=C/C=C/c2ccccc2)SC1=S	none
CC(=O)N(C)c1ccc(NC(=S)Nc2cccc3ccccc23)cc1	UBC9 SUMO inh 95
O=C(N/N=C/c1cccs1)c1cccc(S(=O)(=O)Nc2ccc(Cl)cc2)c1	none
CSc1nc(N)nc(SCC(=O)c2ccc(C)cc2)c1C#N	core dimer inh 47.5
O=[N+]([O-])c1ccccc1/C=C/C=N/n1c(-c2ccc(Cl)cc2)n[nH]c1=S	core dimer inh 83.4
CCc1cc2c(=O)c(Oc3ccccc3F)c(C)oc2c(CN(C)C)c1O	UBC9 SUMO inh 64
COc1ccc(NC(=O)Nc2nnc(-c3ccncc3)s2)cc1	none
O=C(CCNC(=O)c1ccc(Br)cc1)NCCCSc1ccccc1	none (no result: NS3 helicase inh, UBC9 SUMO inh)
Nc1ccc(N(CCO)CCO)cc1	ZTA counter active, EBNA-1 inhibitor 193
O=[N+]([O-])c1ccccc1/C=C/CN1CCN(Cc2ccc3c(c2)OCO3)CC1	none
Oc1c(Cl)cc(Cl)cc1Sc1cc(Cl)cc(Cl)c1O	UBC9 SUMO inh 91.5
Cc1cc(NCCO)c2cc(O)ccc2n1	UBC9 SUMO inh 56.8
O=C(CCNS(=O)(=O)c1ccccc1)OCC(=O)c1ccc(Br)cc1	none (no result: NS3 helicase inh, UBC9 SUMO inh)
Cc1ccc(-c2cc(-c3ccc(C)o3)nc(N)c2C#N)cc1	core dimer inh 60
O=C(N/N=C/c1cccs1)c1cccc(NC(=O)c2ccc(Cl)cc2)c1	EBNA-1 inhibitor 59
CC1CCc2sc(C(=O)N3CCC(C(N)=O)CC3)cc2C1 (stereo not drawn)	none (no result: NS3 helicase inh, core dimer inh, UBC9 SUMO inh, EBNA-1 inhibitor)
COc1ccc(NC(=O)c2c3c(nc4ccccc24)CCC3)cc1S(=O)(=O)N1CCOCC1	core dimer inh 77.8
CSCCC(NC(=O)c1ccc(Br)cc1)C(=O)O (stereo not drawn)	none
CCOc1ccccc1N(C(=O)c1ccco1)C(C(=O)NC1CCCC1)c1cccs1 (stereo not drawn)	none
CCOC(=O)N1CCN(C(=O)c2cccn3c(=O)c4cc(Br)ccc4nc23)CC1	UBC9 SUMO inh 51
O=C1Nc2ccccc2/C1=C/c1cnc(-c2ccccc2)[nH]1	core dimer inh 48
Cc1c(Br)cc(C(=O)NCc2ccco2)c(C)c1C	core dimer inh 48.5
Cc1ccccc1C(=O)O/N=C(\N)Cc1cccs1	none
O=C(O)c1ccc2c(c1)C(=O)N(c1cccc(C(=O)/C=C/c3ccccc3)c1)C2=O	none
Cn1c(COc2ccccc2)nnc1SCC(=O)Nc1ccc(N2CCOCC2)cc1	none
CCOc1ccc(CCNC(=O)COC(=O)c2cc(=O)[nH]c3ccccc23)cc1OCC	none (no result: NS3 helicase inh, UBC9 SUMO inh)
NC(=O)COc1ccc(-n2cnnn2)cc1	core dimer inh 46
O=C(Nc1cccc(C(=O)N2CCN(c3ccc(F)cc3)CC2)c1)c1ccccc1	none
COc1ccc(Cc2nnc(NC(=O)Cc3cccs3)s2)cc1OC	core dimer inh 74
CC(C)(C)OC(=O)N1CCC(CNC(=O)c2cccs2)CC1	none
CN(C)[C@@H]1C(=O)C(C(=O)NCN2CCCC2)=C(O)[C@@]2(O)C(=O)C3=C(O)c4c(O)cccc4[C@@](C)(O)C3CC12 (stereo partly drawn)	NS3 helicase inh 47.4, UBC9 SUMO inh 76.7 (no result: ZTA counter, core dimer inh, EBNA-1 inhibitor)
COc1ccc2nc(NC(=O)CSc3nnc(N)s3)sc2c1	EBNA-1 inhibitor 37
CN1CCCc2cc3c(C(F)(F)F)cc(=O)oc3nc21	UBC9 SUMO inh 62
OCc1ccccc1CN1CCCCCC1	none (no result: NS3 helicase inh, UBC9 SUMO inh)
C#CCOCCOCCOCCNc1nc(N2CCN(C(=O)CCCCCCCCCCNC(=O)[C@H]([C@@H](C)CC)n3cc(CCCCCN)nn3)CC2)nc(N2CCN(C(=O)CCCCCCCCCCNC(=O)[C@@H]([C@H](C)CC)n3cc(CCCCCN)nn3)CC2)n1	ZTA counter 65.4 (no result: NS3 helicase inh, UBC9 SUMO inh)
CC(=O)Nc1ccc(NC(=S)NC(=O)c2oc3ccccc3c2C)cc1	none
O=[N+]([O-])c1ccc(NCCc2ccccc2)c(Br)c1	none
O=C(Nc1ccc(Cl)c(Cl)c1)Nc1nnc(-c2ccncc2)s1	core dimer inh 87
CN=C1NN=C(c2cc(C)n(-c3ccc(Cl)cc3)c2C)CS1	core dimer inh 64.8
Cc1cc(Cl)n2c(nc3cc(F)c(F)cc32)c1C#N	none (no result: ZTA counter, core dimer inh, EBNA-1 inhibitor)
O=C(Nc1ccccc1)C1Cc2ccccc2CN1C(=O)c1ccco1 (stereo not drawn)	core dimer inh 58.6
S=C1NC2=C(CCC/C2=C\c2ccccc2)C(c2ccccc2)N1 (stereo not drawn)	none
COC(=O)c1ccc(Oc2coc3cc(OCc4ccc([N+](=O)[O-])cc4)ccc3c2=O)cc1	core dimer inh 67.6

Screening results deposited in PubChem by several laboratories.
